Shown are actives, neighbours in structure and some others; about 2.8% of the full set was active somewhere.
p47phox inh: p47phox/p22phox peptide binding inhibitors, primary screen, biochemical, uHTS, NADPH oxidase regulatory subunit; Neutrophil cytosol factor 1 (Homo sapiens), P14598; fluorescence polarization, 2 h; inhibition, % at 24.7 µM; 220,000 compounds, 0.53% hits; AID 1274, 2008;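 note: 0% = p47phox with labelled peptide and 100% = labelled peptide alone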
RBBP9 inhibitor: human RBBP9 inhibitors, primary screen, biochemical, fluorescence polarization, FP-Rh probe, HTS; recombinant RBBP9; 220,000 compounds, 0.2% hits; Serine hydrolase RBBP9 (Homo sapiens), O75884; inhibition, % at 7.94 µM;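 active = inhibition above the campaign mean of all tested compounds plus 3 SD, cut at about 14% in these data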;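 note: plate controls were DMSO wells with RBBP9 for no effect and wells lacking RBBP9 protein for full effect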
Target sequence (O75884 whole entry, looked up): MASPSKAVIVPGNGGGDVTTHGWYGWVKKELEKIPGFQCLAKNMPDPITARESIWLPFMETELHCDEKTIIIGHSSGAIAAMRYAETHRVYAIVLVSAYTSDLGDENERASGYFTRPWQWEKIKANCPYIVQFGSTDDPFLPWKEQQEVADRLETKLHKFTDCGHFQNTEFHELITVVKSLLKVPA
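System: RBBP9 protein / Quantity: 2.5 µM RBBP9 dispensing solution, before mixing / Also added: Serine-hydrolase probe FP-Rh, 375 nM pre-mixing / Dosing: 7.94 µM single dose, 0.794% DMSO / Timing: enzyme-compound preincubation 30 min, then probe labeling 45 min, 25 °C / Signal: FP readout at 525/598 nm / Controls: DMSO-treated enzyme wells and wells lacking RBBP9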
14-3-3 Bad inh: inhibitors of 14-3-3 zeta/Bad binding, primary screen, biochemical, TR-FRET, bovine 14-3-3 zeta | TR-FRET 14-3-3zeta/Dy647-pBad peptide displacement, 1 h | inhibition, % at 21.7 µM | 220,000 compounds, 0.71% hits;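 active = inhibition above about 70%, limit read from the data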;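 note: 0% = full 14-3-3 plus peptide FRET controls and 100% = background without 14-3-3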
Target sequence (P63103 whole entry, looked up): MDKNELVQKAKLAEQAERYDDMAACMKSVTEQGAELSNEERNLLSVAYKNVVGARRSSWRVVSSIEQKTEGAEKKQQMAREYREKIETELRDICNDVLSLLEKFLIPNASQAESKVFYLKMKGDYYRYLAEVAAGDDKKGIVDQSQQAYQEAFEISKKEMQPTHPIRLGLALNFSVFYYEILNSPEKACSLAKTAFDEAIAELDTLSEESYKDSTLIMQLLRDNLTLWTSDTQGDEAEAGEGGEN
eIF4E-4G inh: eIF4E–eIF4G protein interaction inhibitors, primary screen, biochemical, uHTS, TR-FRET, eIF4GI fragment; inhibition, % at 21.7 µM; Eukaryotic translation initiation factor 4E (Mus musculus) + Eukaryotic translation …; 220,000 compounds, 0.37% hits; TR-FRET eIF4E-eIF4GI(517-606) binding, 2 h;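 note: 0% = full FRET control wells and 100% = background wells lacking eIF4GI fragment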
Wee1 degr inh: Wee1 degradation inhibitors, primary screen, cell-based, HeLa, Wee1K328M-luciferase, luminescence | HeLa Luc-Wee1K328M stability; 100% = proteasome inhibitor MG132 effect | reporter increase, % at 5 µM | 220,000 compounds, 1.2% hits | AID 1321, 2008;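 active = activation above the mean of all tested compounds plus 3 SD, set per screening run, cut at about 8.8% in these data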;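 note: cells exposed to compound for 20 h before luminescence read; 0% = DMSO alone and 100% = MG132 at 30 µM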
An asterisk follows results filed as active; . = no result shown; + = active, no number; [ ] = another dose, or the depositor's remark.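 Rule for the calls, unless noted: active = inhibition above about 30% (limit read from the data); inactive = the rest.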

SMILES | p47phox inh | RBBP9 inhibitor | 14-3-3 Bad inh | eIF4E-4G inh | Wee1 degr inh
CCc1nnc(NC(=O)CCC(=O)N2CCCC2)s1 | 90* | -11 | 0 | -4 | -3
O=C(COC(=O)c1ccc2ncsc2c1)Nc1ncc(Cl)cc1Cl | -15 | -13 | 73*[fluorescence artefact?] | -27 | 2
COc1ccc(C(=O)C(c2ccccc2)N2CCOCC2)cc1 (stereo unspecified) | 3 | -3 | 71* | -11 | 1
COc1cccc2sc(Nc3nc4ccc(NC(C)=O)cc4s3)nc12 | -2 | -6 | 80*[fluorescence artefact?] | 6 | -1
COc1ccc([N+](=O)[O-])cc1N/C(=N/S(=O)(=O)c1ccccc1)c1ccccc1 | 10 | -9 | 9 | -1 | 2
O=C(Nc1ccccc1Cl)OCc1cncs1 | -10 | -4 | -8 | 5 | 3
Cc1ccc(NC(=O)c2cc(-n3cnnc3)ccc2Cl)c(C)c1 | 42* | -3 | -3 | 0 | 5
COc1ccc(CC(=O)N2CCNC2=O)cc1 | -12 | -2 | -9 | -16 | 29*
Cc1cc(N2CCOCC2)n2nc(C)c(-c3ccccc3)c2n1 | 1 | -5 | -9 | 89* | -3
CC(C)COc1ccc(C(=O)Nc2ccc([N+](=O)[O-])cc2)cc1 | -15 | -8 | -4 | 0 | -4
CN1CCN(Cc2cccc(Oc3ccccc3)c2)CC1 | 0 | -2 | 70* | 13 | 1
O=c1[nH]c(/C=C/c2ccccc2[N+](=O)[O-])nc2ccccc12 | 2 | -7 | 71*[fluorescence artefact?] | 3 | 0
COc1ccc(C(=O)NNC(=O)CCn2nnc(-c3ccc(C)cc3)n2)cc1OC | 5 | -5 | -4 | -1 | 1
Cc1cc2nc3ccc(=[N+](C)C)cc-3sc2cc1N | + | 8 | -125 | -40 | -2
CN1CCc2c(sc(NC(=O)c3cc4cc([N+](=O)[O-])ccc4s3)c2C(N)=O)C1 | 77* | -4 | 72* | -9 | -1
Cc1ccc(S(=O)(=O)NNC(=O)c2cnn(-c3ccc(Cl)cc3)c2C(F)(F)F)cc1 | 2 | -5 | 0 | 0 | 2
CN(NC1CC(=O)N(c2ccccc2)C1=O)c1ccccc1 (stereo unspecified) | -8 | -6 | -3 | 5 | 11*
Cc1nn(Cc2ccccc2)c(C)c1NC(=O)CSc1nc2c(c(C(F)(F)F)n1)CCc1ccccc1-2 | 42* | -1 | 33 | 8 | -1
COCc1cc(=O)[nH]c2cc(NC(=O)C3CC3)c(C)cc12 | -7 | -9 | 4 | 8 | -3
CC1CCCN(CCOCCOc2ccc(Cl)cc2Br)C1 (stereo unspecified) | -12 | 0 | 71* | -11 | 0
O=C1CNC(=S)N1Cc1ccccc1 | 0 | -9 | -6 | -2 | 9.5*
CC(C)c1ccc(/C=N/NC(=O)c2ccccc2Cl)cc1 | -3 | -9 | -7 | -1 | 8.9*
Cc1ccc(S(=O)(=O)CCC(=O)NCc2ccccc2Cl)cc1 | 0 | -3 | -21 | 60* | 1
COc1cccc(CSc2nc3ccncc3[nH]2)c1 | 6 | -13 | 2 | 3 | 1
Cc1c(NC(=S)NC(=O)c2ccco2)cccc1-c1nc2ncccc2o1 | 9 | -1 | 9 | 3 | -1
SMILES | p47phox inh | RBBP9 inhibitor | 14-3-3 Bad inh | eIF4E-4G inh | Wee1 degr inh
CCCCc1ccc(/C=C2\C(=O)c3ccccc3C(O)=C2C(=O)OCC)cc1 | 58* | -4 | -15 | 4 | 0
CCOC(=O)C1=C(Cc2ccc(F)cc2)C(=O)c2ccccc2C1=O | 1 | -4 | -3 | 8 | -2
COC(=O)c1ccc2c(=O)n(CC3CCCO3)c(SCC(=O)NCCc3ccc(S(N)(=O)=O)cc3)nc2c1 (stereo unspecified) | -3 | -2 | -4 | 2 | 0
O=C(COc1ccccc1)N/N=C/c1ccc(O[C@@H]2O[C@H](CO)[C@@H](O)[C@H](O)[C@H]2O)cc1 | 2 | -7 | -6 | -4 | 10*
CCNC(=S)N1CCN(CCN=CC2=C(O)CC(c3ccco3)CC2=O)CC1 (stereo unspecified) | 0 | -7 | -8 | 2 | -2
CC(=O)N1N=C(c2cccc([N+](=O)[O-])c2)OC1(C)CC(=O)Nc1ccccc1 (stereo unspecified) | -11 | -2 | 81*[fluorescence artefact?] | 24 | 0
O=S(=O)(NCCSc1ccccn1)c1ccc(Br)cc1 | -9 | 2 | -1 | 1 | 0
COc1ccc(CN2CCN(C(=O)CC(C)C)CC2)c2ccccc12 | 0 | -4 | 83* | 1 | 0
O=C1NC(=O)/C(=C\c2ccc(O)cc2O)S1 | -16 | 0 | 87* | 29 | 0
COc1cccc2cc(-c3nc(-c4cccs4)cs3)c(=O)oc12 | -35 | 0 | 4 | -3 | -2
CC(CCc1ccccc1)N1CCN(Cc2ccccc2)CC1 (stereo unspecified) | -8 | -7 | 6 | -1 | 2
CC(=O)Nc1ccc(NC(=O)c2cccc(-c3cc4ccccc4oc3=O)c2)cc1 | 8 | -4 | 1 | 1 | -1
O=C(Nc1ccccc1)c1cc([N+](=O)[O-])ccc1Cl | 42* | . | 1 | -15 | .
COc1ccc(C)cc1NC(=O)c1cc2c(CO)cnc(C)c2oc1=N | 4 | -7 | 7 | 3 | 9.2*
NC(=O)CNc1n[nH]c(=S)[nH]c1=O | -1 | -9 | -4 | 0 | 0
Oc1ccccc1N1CCN(C(=S)NCCc2ccccc2)CC1 | 47* | -3 | -19 | 16 | -2
CSCC[C@H](Nc1ncnc2sc(C)c(C)c12)C(=O)O | -2 | 0 | 2 | 2 | 1
CNCCCOc1ccc(C(C)(C)c2ccccc2)cc1 | -3 | -4 | 20 | 5 | 0
CCCC(=O)NCCCCNC(=O)CCC | -10 | -3 | -1 | 4 | 2
CC1CCCN(CCCOc2ccccc2-c2ccccc2)C1 (stereo unspecified) | 31* | -4 | 10 | 2 | 3
CCCc1ccc(-c2cc(NC(=O)CSc3nnc(N)s3)n(-c3ccccc3)n2)cc1 | -13 | -11 | -2 | 1 | 10*
O=C(NCc1csc(-c2cccs2)n1)c1ccsc1 | -7 | 0 | -4 | 3 | 1
O=C(CSc1nnnn1Cc1ccccc1)Nc1ccccc1 | -8 | -3 | 0 | 2 | 9.3*
